Fibroblast inh – blocks proliferation of human lung fibroblasts; AID 719; 85,000 compounds, 1.1% hits; LL 47 human lung fibroblast viability, ATP luminescence; stronger effect = lower value; viability, % at 10 µM;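 active = viability at or below 50% in the single dose screen; inactive = viability above 50%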;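 note: compound exposure lasted 72 h before the ATP readout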
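Material: human lung fibroblast line LL 47, low passage; Evaluation: viability percentage against median untreated-cell control; Buffer or medium: 15% FBS in IMEM; Incubation: 72 h compound exposure at 37 °C after overnight plating; Dosing: 0.1% DMSO in all compound wells; Measured by: CellTiter-Glo luminescence.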
HCT116 PTEN-null – growth suppressors of cells with PTEN tumor suppressor deletion | viability, % at 10 µM | HCT116 PTEN-null viability, CellTiter-Glo, 60 h; stronger effect = lower value | 140,000 compounds, 1.2% hits;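 active = viability at or below a set limit, 4 SD under the median of all tested compounds, cut at about 3.7% in these data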;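 note: PTEN knockout HCT116 line with beta catenin targeted HCT116 as companion control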
H69AR growth 86K – growth inhibitors of human H69AR lung tumor cells; viability, % at 10 µM; H69AR lung tumor viability, ATP luminescence, 72 h; stronger effect = lower value; 85,000 compounds, 6% hits;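 active = viability at or below 40%; inactive = viability above 40%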;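 note: multidrug resistant small cell line overexpressing MRP-1 efflux transporter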
HUVEC prolif 384 – blocks proliferation of human endothelial cells; viability, % at 10 µM (by protocol); HUVEC proliferation, CellTiter-Glo luminescence, 72 h; stronger effect = lower value; 86,000 compounds, 1.1% hits; AID 648;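 active = viability at or below 30%; inactive = viability above 30%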
HCT116 bCat-KO – beta-catenin-lacking colon tumor cell growth suppression; viability, % at 10 µM; HCT116 beta-catenin knockout viability, CellTiter-Glo, 60 h; stronger effect = lower value; 140,000 compounds, 1.5% hits; AID 818;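 active = viability at or under a set limit, the compound median less 4 SD, cut at about 6% in these data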
Numbers stand for hits; i = inactive; nt = not tested or not shown. The sample as a whole holds a higher share of hits than the screen did.

SMILES | Fibroblast inh | HCT116 PTEN-null | H69AR growth 86K | HUVEC prolif 384 | HCT116 bCat-KO
CCOC(=O)C(NC(=O)CCC(=O)Nc1ccc(S(N)(=O)=O)cc1)C(O)c1ccccc1 (stereo not drawn) | nt | i | 32 | i | i
O=C(c1cc(-c2cccs2)nc2ccccc12)N1CCN(S(=O)(=O)c2ccccc2)CC1 | i | i | i | i | i
Cc1cc(NC(=O)c2ccc3c(c2)C(=O)N(C2CCCCC2)C3=O)no1 | i | i | 26.9 | i | i
CCOc1ccccc1Nc1nc(-c2sc(NC(=O)c3cccc(Cl)c3)nc2C)cs1 | nt | i | nt | nt | 5.1
Cc1cccc(N2CCN(C(=O)Cc3cn(C)c4ccccc34)CC2)c1C | i | i | 18 | i | i
CC(=O)CSc1nc2ccccc2o1 | i | i | i | i | i
O=C1CSC(=S)N1Cc1cccnc1 | 36.5 | 3.2 | 1.2 | i | 3.9
O=C(CCNC(=O)OCc1ccccc1)NC1CCCCCC1 | nt | i | nt | nt | i
COc1ccc(NC(=O)c2cc(CN3C(=O)c4ccccc4C3=O)ccc2OC)cn1 | nt | i | 16.8 | i | i
CC1(C)Cc2c(c(N3CCOCC3)nc3snc(Br)c23)CO1 | i | i | 19.2 | i | i
CNC(=O)CSc1nnc(-c2ccco2)n1-c1ccccc1OC | i | nt | i | i | nt
OC(C#Cc1ccccn1)c1cccs1 (stereo not drawn) | i | i | 13 | 7.9 | i
N#C/C(=C\c1ccccc1)C(=O)N(c1ccccn1)C1CCCCC1 | nt | i | nt | nt | i
COc1ccc(C(=O)NC2(C(F)(F)F)C(=O)Nc3c2c(=O)[nH]c(=O)n3CCc2ccc(OC)c(OC)c2)cc1 (stereo not drawn) | i | i | i | i | i
CCOc1cc(CNCCO)cc(Br)c1OCc1ccc(Cl)cc1Cl | nt | 1.5 | nt | nt | 1.4
O=C(Cc1n[nH]c(=O)c2ccccc12)OCC(=O)c1ccc2c(c1)OCCO2 | i | i | 23.6 | i | i
CCCCCCCCOC(=O)C(NC(=O)CCC(=O)Nc1ccc(S(N)(=O)=O)cc1)C(O)c1ccccc1 (stereo not drawn) | i | i | i | i | i
CCCCNC(=O)CNC(=S)N(CCCN1CCOCC1)Cc1cccs1 | nt | i | nt | nt | i
N#Cc1c(-c2ccc(Br)cc2)cc(-c2cccnc2)nc1N | nt | i | nt | nt | i
C=C(C)C(=O)OC1(C(F)(F)F)Oc2cc(C)ccc2NC1=O (stereo not drawn) | 17.4 | i | 1.5 | 15.0 | i
COc1ccc(-c2cc(C(=O)N3CCN(c4ccccn4)CC3)c3ccccc3n2)cc1 | i | i | 16 | i | i
COCCNC(=O)CSc1nc2cc(OC)c(OC)cc2c(=O)n1Cc1ccco1 | i | i | i | i | i
OCCNc1ncnc2c1c(-c1ccccc1)c(-c1ccccc1)n2Cc1ccco1 | nt | i | nt | nt | i
CC(=O)Nc1ccc2nc(-c3ccc(Br)o3)[nH]c2c1 | nt | i | nt | nt | i
Cc1cccc(S(=O)(=O)c2c(N)n(/N=C/c3ccccc3)c3nc4ccccc4nc23)c1 | i | i | i | i | i
SMILES | Fibroblast inh | HCT116 PTEN-null | H69AR growth 86K | HUVEC prolif 384 | HCT116 bCat-KO
Cc1nn(-c2ccccn2)c2c1C(c1c(F)cccc1Cl)C1=C(N2)c2ccccc2C1=O (stereo not drawn) | nt | i | nt | nt | i
O=C(NC(=S)Nc1cc(C(F)(F)F)ccc1N1CCOCC1)c1sc2ccccc2c1Cl | nt | i | nt | nt | i
Cc1sc2c(c1C)c(=O)nc1scc(C)n12 | i | nt | i | i | nt
O=C(Nc1cccc(-c2cn3ccccc3n2)c1)c1cccs1 | nt | i | nt | nt | i
CCOC(=O)c1ccccc1NC(=O)CN1CCC(n2nnc3cc(F)ccc32)CC1 | i | nt | 27.1 | i | nt
Cc1ccccc1C(=O)Nc1nnc(-c2ccc(F)cc2)o1 | i | i | 36 | i | i
CC1Nc2ccccc2C(=O)N1NS(=O)(=O)c1ccccc1 (stereo not drawn) | nt | i | nt | nt | i
CCCc1cc(=O)[nH]c(SCC)n1 | i | i | nt | i | i
O=C(CSc1nnc(-c2cccs2)o1)Nc1cccc(S(=O)(=O)N2CCCCC2)c1 | nt | i | nt | nt | i
Cc1nn(-c2ccccc2)c(C)c1/C=N/NC(=O)c1ccccc1NS(=O)(=O)c1cccs1 | nt | i | nt | nt | i
COc1ccc(-c2csc3nc(C)n(-n4cccc4)c(=O)c23)cc1OC | i | i | i | i | i
Cc1ccc(-c2nc3cccnc3o2)cc1NC(=O)COc1ccc(C(C)(C)C)cc1 | i | i | i | 18.4 | i
Cc1ccc(-c2nc3ncccc3o2)cc1NC(=O)Cc1ccc(Cl)cc1 | i | i | i | i | i
O=c1[nH]c(N/N=C/c2ccccc2Br)nnc1-c1ccccc1 | nt | i | nt | nt | i
COc1ccc(-c2cn[nH]c2-c2ccc(OCc3ccc([N+](=O)[O-])cc3)cc2O)cc1 | nt | i | nt | nt | i
CC(=O)c1c(C)[nH]c(C(=O)N2CCN(c3cc(Cl)ccc3C)CC2)c1C | i | i | 17 | i | i
c1ccc(Cn2ncc3c2ncn2nc(-c4ccncc4)nc32)cc1 | i | nt | i | i | nt
Cc1c(C2Nc3ccccc3NC3=C2C(=O)CC(C)(C)C3)cnn1C (stereo not drawn) | i | i | i | i | i
COc1cc(NC(=O)c2ccco2)c(OC)cc1NC(=O)Nc1ccc(Cl)cc1 | i | i | 11 | i | i
CC(=O)Nc1cccc(C(=O)/C=C/c2cccs2)c1 | nt | 1.6 | nt | nt | 1.5
COc1ccc(-c2nn3c(-c4ccccc4)nnc3s2)cc1 | i | i | 35.2 | i | i
O=C(CCC1(C(=O)O)CCC(=O)NC1)NCc1ccccc1 (stereo not drawn) | i | i | i | i | i
Cc1nnc(SCc2ccccc2)nc1/C=C/NOCc1ccc(Cl)cc1Cl | i | i | 2.3 | i | i
O=C1N/C(=C\c2ccc(O)cc2)C(=O)c2ccccc21 | nt | i | nt | nt | 5.8
CN1CCN(Cc2nc3ccccc3c(=O)n2Cc2nc(-c3ccc([N+](=O)[O-])cc3)cs2)CC1 | nt | 0.5 | nt | nt | 0.8
SMILES | Fibroblast inh | HCT116 PTEN-null | H69AR growth 86K | HUVEC prolif 384 | HCT116 bCat-KO
COc1cc(/C=C2\CCc3ccccc3C2=O)cc(OC)c1OC | nt | 1.7 | nt | nt | 2.0
O=C(c1cn(-c2ccccc2)nc1-c1cccs1)N(CCO)Cc1ccccc1 | i | i | 23 | i | i
Oc1ccc(F)cc1-c1cc(-c2ccc3c(c2)OCCO3)n[nH]1 | i | i | 37 | i | i
CN(C)CCNC(=O)c1ccc(COc2ccc(Cl)cc2Cl)cc1 | 25 | 1.6 | 1.4 | 2.4 | 3.1
COc1ccc(NC(=O)CSc2nc3ccccc3c(=O)n2CCC(=O)N2CCCCC2)cc1 | i | i | 40 | i | i
CCCn1c(NC(=S)Nc2ccccc2)nc2ccccc21 | nt | i | nt | nt | i
N#CCSc1nc2ccccc2c2nc3ccccc3n12 | nt | i | nt | nt | 5.8
O=C1OCCC1Sc1nnc(-c2ccc(F)cc2)n1Cc1ccccc1 (stereo not drawn) | nt | i | nt | nt | i
CCOC(=O)c1cc[n+](CC(=O)c2ccc(F)cc2)cc1 | nt | i | nt | nt | i
O=C1CSC(c2ccccn2)N1Cc1cn2ccccc2n1 (stereo not drawn) | 13.7 | i | i | i | i
Cc1nn(Cc2ccc(Cl)cc2Cl)c(C)c1NC(=O)CCl | 23 | i | 1.6 | i | i
CS(=O)(=O)N(Cc1ccco1)CC(O)Cn1cc(C=O)c2ccccc21 (stereo not drawn) | i | i | i | i | i
CNc1ccc(Br)cc(C(=O)/C=C/c2ccc3c(c2)OCO3)c1=O | nt | i | nt | nt | i
Cc1cc(C)c(NC(=O)CSc2nc3ccc(NC(=O)CSc4nnnn4Cc4ccccc4)cc3s2)c(C)c1 | i | nt | 14 | i | nt

Screening data: PubChem BioAssay, SRMLSC
